Source: PubChem
KCNQ1 block – inhibitors of human KCNQ1 channel, primary screen, cell-based, thallium flux, high-throughput. 310,000 compounds, 1.3% hits. B-score at 10 µM. CHO-K1 KCNQ1, FluxOR thallium flux fluorescence; hits give high values;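 active means compounds whose thallium flux B-score, printed positive for inhibition, exceeds three library SD while starting fluorescence stays within three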;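 further: channel opened by potassium depolarization with thallium stimulus after 20 min compound exposure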
KCNQ1 act – potentiators or activators of KCNQ1 channel, primary screen, cell-based, thallium flux, high-throughput; Potassium voltage-gated channel subfamily KQT member 1 (Homo sapiens), P51787; 310,000 compounds, 0.35% hits; B-score at 10 µM; CHO-K1 KCNQ1, thallium flux FluxOR fluorescence; hits give high values;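 active means fluorescence ratio B-score, a plate-corrected score, at least three library SD, with initial intensity B-score within 5 SD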
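Schedule – 37 °C overnight plating, 90-min dark dye load, 20-min compound pretreatment · System – stable KCNQ1 CHO-K1 line · Probe or stimulus – thallium- and potassium-containing depolarizing buffer · Measured by – kinetic FluxOR fluorescence, 10 s baseline plus 110 s post-stimulus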
KCNK9 inh – KCNK9 potassium channel inhibitors, primary screen, HEK293 cells, thallium flux; Potassium channel subfamily K member 9 (Homo sapiens), Q9NPC2; FluxOR thallium flux fluorescence; hits give low values; B-score at 10 µM; 310,000 compounds, 1.2% hits; AID 488922, 2010;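 active means ratio B-score over 3 SD below the library mean, with starting fluorescence within 5 SD of its mean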;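 further: negative B-score means less thallium flux so channel inhibition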
hERG rescue – hERG rescue from dofetilide block, primary screen, cell-based, CHO-hERG, FluxOR thallium flux, dofetilide IC70 | Voltage-gated inwardly rectifying potassium channel KCNH2 (Homo sapiens), Q12809 | dofetilide IC70 present | activation (rescue from dofetilide block), less the hit threshold, % at 10 µM | 310,000 compounds, 0.51% hits | AID 1511, 2009;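 active means activation above the mean of controls blocked by dofetilide plus 5 SD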;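 further: thallium influx through hERG after potassium depolarization seen as dye fluorescence rise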
KCNK3 block – human KCNK3 channel inhibitors, primary screen, CHO cells, FluxOR thallium flux, B-score; B-score at 10 µM; Potassium channel subfamily K member 3 (Homo sapiens), O14649; 340,000 compounds, 0.84% hits; AID 602410, 2012; FluxOR fluorescence; hits give low values;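 active means B-score under library mean minus 4 SD, starting fluorescence ratio at most library mean plus 5 SD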;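 further: more negative B-score means stronger inhibition of thallium flux through KCNK3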
Target sequence (O14649 whole entry, looked up): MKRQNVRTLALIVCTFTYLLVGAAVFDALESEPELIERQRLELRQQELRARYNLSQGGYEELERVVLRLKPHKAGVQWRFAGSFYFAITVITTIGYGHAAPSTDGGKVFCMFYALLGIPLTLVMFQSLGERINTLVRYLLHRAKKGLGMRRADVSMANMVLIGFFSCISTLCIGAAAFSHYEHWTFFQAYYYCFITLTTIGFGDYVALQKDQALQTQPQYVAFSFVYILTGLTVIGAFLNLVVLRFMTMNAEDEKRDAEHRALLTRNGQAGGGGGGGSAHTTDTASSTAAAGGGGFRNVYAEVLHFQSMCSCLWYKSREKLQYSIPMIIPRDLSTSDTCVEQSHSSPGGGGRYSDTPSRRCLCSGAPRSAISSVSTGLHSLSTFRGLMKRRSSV
Kir21 block – inhibitors of mouse Kir2.1 inward-rectifier potassium channel; Inward rectifier potassium channel 2 (Mus musculus), P35561; HEK293-Kir2.1, FluxOR thallium flux fluorescence; hits give low values; B-score at 10 µM; 310,000 compounds, 0.85% hits; AID 1672, 2009;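 active means fluorescence ratio B-score at or below minus 3 SD of library scores, with starting-brightness B-score within 2 SD, cut at about -4.2 in these data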;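 further: channel flux triggered by added potassium and thallium sulfate stimulus; B-score of peak minus minimum fluorescence over baseline after thallium stimulus; more negative B-score means stronger Kir2.1 block with less thallium influx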
Numbers without * were called inactive; i = inactive; . = no result given. This is a sample that favours compounds with a hit; in the whole collection about 3.8% have one here.

SMILES | KCNQ1 block | KCNQ1 act | KCNK9 inh | hERG rescue | KCNK3 block | Kir21 block
O=C(Nc1cccc(F)c1)c1ccc(Br)o1 | i | i | i | -7 | i | -0.36
CC1(C(=O)O)CCC(C(=O)NC2CCCCC2)C1(C)C (centres undefined) | i | i | -7.6* | 1 | i | 0.01
O=C(O)Cc1ccc(O)c(O)c1 | i | i | i | -4 | i | 0.76
CC(=Nc1cccc(C)c1)c1sc2ccccc2c1O | i | i | -7* | -2 | i | -1.2
Cc1cc2ccccn2c1C(=O)c1ccc([N+](=O)[O-])o1 | i | i | i | -20 | i | -2.7
Cc1ccc(S(=O)(=O)C(C)C(=O)c2ccc3c(c2)OCCO3)cc1 (centres undefined) | i | i | i | -16 | i | -4.3*
COc1cccc(CNCCc2c[nH]c3ccccc23)c1OCc1ccccc1 | i | i | i | -15 | i | -9.5*
Cc1cccc(C)c1NC(=O)c1sccc1SCC#N | i | i | i | -5 | i | -0.3
CC(=O)Nc1ccc(NC(=O)CSc2ncc(C(=O)Nc3ccccc3)c(=O)n2C)cc1 | 7* | i | i | -12 | i | -0.99
CCOc1ccccc1N(C)S(=O)(=O)c1ccc2c(c1)CCN2C(=O)CCC(=O)O | i | i | i | -7 | i | 0.5
O=C(/C=C/c1ccccc1)CC(=O)c1ccccc1O | i | i | i | 15* | i | -1.4
O=C(NC1CCCC1)c1cccnc1N1CCCCCC1 | i | i | i | 5.0* | i | 0.48
COc1ccc2nc(/N=C/c3c(C)[nH]n(-c4ccc(C)cc4)c3=O)sc2c1 | i | 39* | i | 10* | i | 1.1
CCCCNC(=O)CNC(=S)N(Cc1ccccc1)Cc1cccs1 | i | i | i | -7 | i | -2.4
Cn1cc(S(=O)(=O)NC[C@H]2O[C@@H](n3cnc4c(N)ncnc43)[C@H](O)[C@@H]2O)cn1 | . | . | . | . | i | .
CC1CN(C(=O)CSc2nnc(CNC(=O)c3ccc(S(=O)(=O)N(C)C)cc3)o2)CC(C)O1 (centres undefined) | i | i | i | 1 | i | -0.97
O=[N+]([O-])c1ccccc1/C=N/N1CCN(c2ccc(Cl)cc2)CC1 | i | i | -7.7* | -8 | i | 2.2
COc1ccc(-c2csc(NC(=S)NC(=O)c3ccco3)n2)cc1Br | i | i | i | 11* | i | -0.17
O=C(Cn1ncc2c(=O)oc3ccccc3c21)N1CCN(c2ccccn2)CC1 | i | i | i | -3 | i | 0.85
CCNc1nc(-c2ccc(Cl)cc2)cs1 | i | i | i | -10 | i | -0.18
COc1ccccc1-n1cnc2sc(C)c(C)c2c1=O | i | i | i | 6.0* | i | 1.2
CCCCCCc1cc2cc(-c3nnc(-c4ccccc4OC)o3)c(=O)oc2cc1O | 8* | i | i | -8 | i | -3.1
COc1cnn(Cc2ccccc2)c(=O)c1SCc1ccccc1 | i | i | i | -8 | i | -4.7*
CCc1nnc(NS(=O)(=O)c2ccc(NC(=O)c3cc(Cl)ccc3OC)cc2)s1 | i | i | i | -5 | i | 1.1
COc1ccc(N2C3=C(CC4=C2CC(C)(C)CC4=O)C(=O)CC(C)(C)C3)cc1 | i | i | i | -14 | i | -5.1*
SMILES | KCNQ1 block | KCNQ1 act | KCNK9 inh | hERG rescue | KCNK3 block | Kir21 block
CN1CCN(C(=O)c2cnn(-c3ccccc3)c2NC(=O)c2ccccc2Br)CC1 | i | i | i | -10 | i | -2.6
CCn1c(SCC(=O)O)nnc1-c1cccnc1 | i | i | i | -3 | i | 1.4
CCOC(=O)c1c(NC(=O)CSc2nnnn2C)sc(CC)c1C | i | i | -6.8* | -3 | i | -0.2
O=C(CNC(=O)C1COc2ccccc2O1)Nc1ccc(F)c(F)c1 (centres undefined) | . | . | . | . | i | .
Cc1cccc(NS(=O)(=O)c2ccc(C(=O)N3CC(C)OC(C)C3)cc2)c1C (centres undefined) | i | i | i | -11 | i | 0.23
CCOC(=O)c1ccc(Nc2nc(-c3cccnc3)nc3ccccc23)cc1 | i | i | -7.1* | -7 | i | -0.74
Cc1ccc(N(Cc2ccco2)C(=O)c2ccc(N3CCCCC3)c([N+](=O)[O-])c2)cc1 | 8* | i | i | -7 | i | 0.87
CC1CCN(C(=O)CSc2ccc(-c3ccc(F)cc3)nn2)CC1 | i | i | i | -10 | i | 1.3
O=C(NNC(=S)NC1CCCCC1)c1sc2ccccc2c1Cl | i | i | i | -9 | i | -0.82
Cc1ccc(CNc2nc3ccccc3n2C)cc1 | i | i | i | -4 | i | -6.4*
Cc1ccc(N=c2oc3cc(O)ccc3cc2C(N)=O)cc1 | i | i | i | 2 | i | 1.1
O=C(Nc1ccccc1)C1=C[C@@H](C2CCCCC2)C[C@@H](OCc2ccc(CO)cc2)O1 | i | i | -7.1* | -6 | i | -0.02
COc1ccc(CN(C(=O)c2nsc(Cl)c2Cl)C(C(=O)NC2CCCC2)c2ccc(C)cc2)cc1 (centres undefined) | 11* | i | i | -18 | i | 0.62
O=C(O)Cc1ccc(NC(=O)C2CC=CCC2C(=O)O)cc1 (centres undefined) | i | i | i | 8.7* | . | 0.19
CC(C)N(C(=O)[C@H]1CC(CC(=O)NCC23CC4CC(CC(C4)C2)C3)C(=O)N2CCc3c([nH]c4ccccc34)[C@]12C)C(C)C (some centres undefined) | . | . | . | . | i | .
CC(NC(=O)CCN1C(=O)c2ccccc2C1=O)c1ccc2c(c1)CCCC2 (centres undefined) | i | i | i | -1 | i | -4.2*
Nc1ccc(C(=O)NCCCSc2ccccc2)cc1[N+](=O)[O-] | i | i | i | -4 | i | -0.91
COc1ccc(C(CNC(=O)C2COc3ccccc3O2)N2CCCC2)cc1 (centres undefined) | . | . | . | . | i | .
Cc1cc(C(=O)NNC(=O)c2ccc(NC(=O)CC#N)cc2)c(C)o1 | . | . | . | . | i | .
CCOc1cc(/C=C2\N=C(SC)SC2=O)cc([N+](=O)[O-])c1OC(C)=O | 12* | i | i | -25 | i | -0.5
CCOC(=O)C1=C(C)N=c2s/c(=C/c3ccc(OCC(=O)O)cc3)c(=O)n2C1c1ccc(F)cc1 (centres undefined) | i | i | i | -5 | i | 0.87
COCCN(CCOC)Cc1c(O)ccc2c1O/C(=C\c1ccc(C)o1)C2=O | 9* | i | i | -22 | i | -6.8
OC1(c2ccc(Cl)cc2)CCN(Cc2c[nH]c3ccccc23)CC1 | i | i | i | -10 | i | -6.8*
